From ChEMBL document CHEMBL5608231, “Lysineless HiBiT and NanoLuc Tagging Systems as Alternative Tools for Monitoring Targeted Protein Degradation” (ACS Med Chem Lett, 2024) come the findings set out here.

One may read the EC50 as the concentration at which the effect is half-maximal. Broadly, the Kd is the free concentration of one partner at which half of the binding sites on the other are occupied at equilibrium, for simple one-to-one binding. A lower Kd goes with tighter binding.

Calls of active or inactive are those of the source. The calls are words filed in the database; no cut-off is given here. Residues, ends and D or L forms follow the SMILES beside them.

The target of assay [1] is T1, von Hippel-Lindau disease tumor suppressor/Receptor-interacting serine/threonine-protein kinase 1 (Homo sapiens, UniProt Q13546+P40337). As to the kind of experiment: PROTAC activity at VHL/wild type nLuc-fused N-terminal RIPK1 kinase domain (unknown origin) expressed in HEK293T cells assessed as induction of protein degradation measured after 24 hrs in presence of furimazine substrate by Nano-Glo luciferase based luminescence analysis relative to control. It is filed as cell-based. The gist of the method:
(§1)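 HEK293T cells transiently transfected with nLuc (WT or K0)-RIPK1 kinase domain (1-324) through a 24-residue linker, expressed 24–36 h. Replated at 20,000 cells/well in Opti-MEM with 4% FBS. Treated 24 h with 1.6–1,000 nM (5-fold, 1% DMSO). Medium removed, Nano-Glo substrate 1:100 in PBS added, live-cell luminescence read. Three-parameter inhibitor fit; at least two biological batches.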
Target sequence in this assay (P40337 whole entry, looked up, the tested form may be a part): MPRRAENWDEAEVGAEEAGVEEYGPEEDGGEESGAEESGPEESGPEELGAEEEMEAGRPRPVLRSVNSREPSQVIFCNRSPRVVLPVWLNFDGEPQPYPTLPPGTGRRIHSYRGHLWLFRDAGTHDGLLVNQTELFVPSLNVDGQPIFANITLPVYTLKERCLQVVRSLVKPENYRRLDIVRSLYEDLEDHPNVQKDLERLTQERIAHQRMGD
Target sequence in this assay (Q13546 whole entry, looked up, the tested form may be a part): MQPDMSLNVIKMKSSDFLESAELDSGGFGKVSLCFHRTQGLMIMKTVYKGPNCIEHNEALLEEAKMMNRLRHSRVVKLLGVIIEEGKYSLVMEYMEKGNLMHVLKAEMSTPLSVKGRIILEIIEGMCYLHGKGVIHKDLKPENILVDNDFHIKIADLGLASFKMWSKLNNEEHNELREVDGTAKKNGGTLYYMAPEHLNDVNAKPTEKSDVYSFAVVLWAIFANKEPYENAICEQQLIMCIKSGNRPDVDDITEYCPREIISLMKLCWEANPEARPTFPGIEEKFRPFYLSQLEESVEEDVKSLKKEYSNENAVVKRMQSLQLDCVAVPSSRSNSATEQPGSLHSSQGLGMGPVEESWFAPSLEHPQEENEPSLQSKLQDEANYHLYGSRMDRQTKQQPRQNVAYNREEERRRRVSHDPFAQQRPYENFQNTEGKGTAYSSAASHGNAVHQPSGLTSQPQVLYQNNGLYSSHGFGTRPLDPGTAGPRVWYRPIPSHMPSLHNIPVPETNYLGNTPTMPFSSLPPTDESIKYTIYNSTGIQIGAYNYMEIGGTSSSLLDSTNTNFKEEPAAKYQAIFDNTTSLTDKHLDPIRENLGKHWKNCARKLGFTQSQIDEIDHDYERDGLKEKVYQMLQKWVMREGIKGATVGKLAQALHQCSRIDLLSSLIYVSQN

The target in assay [2] is T1, von Hippel-Lindau disease tumor suppressor/Receptor-interacting serine/threonine-protein kinase 1. The assay is described as follows: PROTAC activity at VHL/wild type nLuc-fused N-terminal RIPK1 kinase domain (unknown origin) expressed in HEK293T cells assessed as induction of protein degradation at 1.6 to 1000 nM measured after 24 hrs by immunoblot analysis. Format: cell-based. The note with it: dose 1.6-1000 nM. A digest of the protocol: (§2)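 HEK293T cells transfected with nLuc (WT or K0)-RIPK1 kinase domain, plated in 12-well plates and treated 24 h. Lysed in RIPA with protease/phosphatase inhibitors and benzonase. 20 µg protein run on SDS-PAGE and transferred to PVDF. Probed overnight at 4 °C with anti-RIPK1 (1:1000) and β-actin (1:4000), then HRP secondary and ECL.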
A general note: Immunoblotting shows a protein as a band on a membrane.
Target sequence in this assay (P40337 whole entry, looked up, the tested form may be a part): as the sequence (P40337 whole entry, looked up, the tested form may be a part) above
Target sequence in this assay (Q13546 whole entry, looked up, the tested form may be a part): as the sequence (Q13546 whole entry, looked up, the tested form may be a part) above

For assay [3] the target is unchanged. As to the kind of experiment: PROTAC activity at VHL/nLucK0-fused N-terminal RIPK1 kinase domain (unknown origin) expressed in HEK293T cells assessed as induction of protein degradation at 1.6 to 1000 nM measured after 24 hrs by immunoblot analysis. Format: cell-based. The note with it: dose 1.6-1000 nM. The gist of the method:
as §2
Target sequence in this assay (P40337 whole entry, looked up, the tested form may be a part): as the sequence (P40337 whole entry, looked up, the tested form may be a part) above
Target sequence in this assay (Q13546 whole entry, looked up, the tested form may be a part): as the sequence (Q13546 whole entry, looked up, the tested form may be a part) above

Assay [4] is described as follows: Binding affinity to His-tagged LgBiT (unknown origin) incubated for 30 mins measured after subtracting LgBiT signal in presence of PBS by Nano-Glo luciferase based luminescence analysis. Also on record: species or system Homo sapiens. The gist of the method:
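Incubated 30 min, then Nano-Glo substrate was added and luminescence read. The LgBiT-only (PBS) baseline was subtracted before the three-parameter agonist fit.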

The species named for assay [5] is Homo sapiens. As to the kind of experiment: Binding affinity to His-tagged LgBiT (unknown origin) assessed as on-rate constant protein immobilized on chip surface with surface density of 3000 pg/mm2 by grating-coupled interferometry. A digest of the protocol:
(§3)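 His-LgBiT, purified in-house from E. coli BL21(DE3), captured at 50 µg/mL in PBS on a Ni-charged PCP-NTA chip. Two flow channels reached 3000 and 1000 pg/mm2. Kinetics were run in 0.01 M HEPES, 0.15 M NaCl, 0.05% P20, pH 7.4. kon and koff came from a global association-then-dissociation fit.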

The species named for assay [6] is Homo sapiens. As to the kind of experiment: Binding affinity to His-tagged LgBiT (unknown origin) assessed as off-rate constant protein immobilized on chip surface with surface density of 3000 pg/mm2 by grating-coupled interferometry. A digest of the protocol: as §3
For assay [7], the species on record is Homo sapiens. As to the kind of experiment: Binding affinity to His-tagged LgBiT (unknown origin) assessed as on-rate constant protein immobilized on chip surface with surface density of 1000 pg/mm2 by grating-coupled interferometry. The gist of the method: as §3
The species entered for assay [8] is Homo sapiens. As to the kind of experiment: Binding affinity to His-tagged LgBiT (unknown origin) assessed as off-rate constant protein immobilized on chip surface with surface density of 1000 pg/mm2 by grating-coupled interferometry. The gist of the method: as §3
The nature of assay [9]: Binding affinity to His-tagged LgBiT (unknown origin) incubated for 30 mins by Nano-Glo luciferase based luminescence analysis. Also on record: species or system Homo sapiens. The gist of the method: (§4)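 Equilibrated 30 min at room temperature, then Nano-Glo substrate was added and luminescence read. EC50 from a three-parameter agonist fit; at least 3 technical replicates.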

Assay [10] in a line: Binding affinity to LgBiT (unknown origin) incubated for 30 mins by Nano-Glo luciferase based luminescence analysis. Also on record: species or system Homo sapiens. A digest of the protocol:
as §4

A short description of assay [11]: Binding affinity to His-tagged LgBiT (unknown origin) immobilized on chip surface with surface density of 3000 pg/mm2 by grating-coupled interferometry. Also on record: species or system Homo sapiens. A digest of the protocol:
as §3

Assay [12] in a line: Binding affinity to His-tagged LgBiT (unknown origin) immobilized on chip surface with surface density of 1000 pg/mm2 by grating-coupled interferometry. Also on record: species or system Homo sapiens. A digest of the protocol: as §3
Assay [13] deals with T1, von Hippel-Lindau disease tumor suppressor/Receptor-interacting serine/threonine-protein kinase 1. As to the kind of experiment: PROTAC activity at VHL/wild type nLuc-fused N-terminal RIPK1 kinase domain (unknown origin) expressed in HEK293T cells assessed as induction of protein degradation measured after 24 hrs in presence of furimazine substrate by Nano-Glo luciferase based luminescence analysis. Format: cell-based. The gist of the method: as §1
Target sequence in this assay (Q13546 whole entry, the tested form may be a part): as the sequence (Q13546 whole entry, looked up, the tested form may be a part) above
Target sequence in this assay (P40337 whole entry, the tested form may be a part): as the sequence (P40337 whole entry, looked up, the tested form may be a part) above

For assay [14] the target is unchanged. The assay is described as follows: PROTAC activity at VHL/nLucK0-fused N-terminal RIPK1 kinase domain (unknown origin) expressed in HEK293T cells assessed as induction of protein degradation measured after 24 hrs in presence of furimazine substrate by Nano-Glo luciferase based luminescence analysis. Format: cell-based. A digest of the protocol:
as §1
Target sequence in this assay (Q13546 whole entry, the tested form may be a part): as the sequence (Q13546 whole entry, looked up, the tested form may be a part) above
Target sequence in this assay (P40337 whole entry, the tested form may be a part): as the sequence (P40337 whole entry, looked up, the tested form may be a part) above

Take `Cc1ncsc1-c1ccc([C@H](C)NC(=O)[C@@H]2C[C@@H](O)CN2C(=O)[C@@H](NC(=O)CCCCCCCCCCC(=O)NCCCn2cc(-c3ccc4c(c3)CCN4C(=O)Cc3cccc(OC(F)(F)F)c3)c3c(N)ncnc32)C(C)(C)C)cc1`: the %max in assay [1] is 91.5%. Moreover, the result in assay [2] and in assay [3] was Active.

Turning to `CC[C@H](C)[C@H](NC(=O)[C@H](CCCCN)NC(=O)[C@H](CCCCN)NC(=O)[C@H](Cc1ccccc1)NC(=O)[C@H](CC(C)C)NC(=O)[C@H](CCCNC(=N)N)NC(=O)[C@H](Cc1c[nH]c2ccccc12)NC(=O)CNC(=O)[C@H](CO)NC(=O)[C@@H](N)C(C)C)C(=O)N[C@@H](CO)C(=O)O`, the EC50 in assay [4] was found to be 24 nM. The K in the assay listed under Homo sapiens [5] is 3 10^5/M/s; in the assay filed under Homo sapiens [6] it was 1.4 10^-3/s; in the assay listed under Homo sapiens [7], 7.5 10^5/M/s; in the assay listed under Homo sapiens [8] it was 1.3 10^-3/s.

As to `CC[C@H](C)[C@H](NC(=O)[C@H](CCCNC(=N)N)NC(=O)[C@H](CCCNC(=N)N)NC(=O)[C@H](Cc1ccccc1)NC(=O)[C@H](CC(C)C)NC(=O)[C@H](CCCNC(=N)N)NC(=O)[C@H](Cc1c[nH]c2ccccc12)NC(=O)CNC(=O)[C@H](CO)NC(=O)[C@@H](N)C(C)C)C(=O)N[C@@H](CO)C(=O)O` (H-VSGWRLFRRIS-OH), the concentration for a half-maximal effect (EC50) in assay [9] was found to be 8.7 nM; in assay [10] it was 6.2 nM; in assay [4], 16 nM. In addition, the equilibrium dissociation constant (Kd) in [11] amounted to 1.8 nM; in assay [12], 0.7 nM. The K in the assay listed under Homo sapiens [5] was 3.6 10^5/M/s; in the assay listed under Homo sapiens [6], 6.7 10^-3/s; in the assay listed under Homo sapiens [7], 7.7 10^5/M/s; in the assay filed under Homo sapiens [8] it was 5 10^-4/s.

Turning to `Cc1ncsc1-c1ccc([C@H](C)NC(=O)[C@H]2C[C@H](O)CN2C(=O)[C@@H](NC(=O)CCCCCCCCCCC(=O)NCCCn2cc(-c3ccc4c(c3)CCN4C(=O)Cc3cccc(OC(F)(F)F)c3)c3c(N)ncnc32)C(C)(C)C)cc1`, the DC50 entry in assay [13] and in assay [14] was “Not Active” in each case.
